Sampled rows, rich in hits. Any-hit rate of the full collection: about 2.3%.
MCL1-BIM inh: MCL1-BIM-BH3 interaction inhibition (human) | Q07820 | GST-MCL1 / FITC-Bim-BH3 fluorescence polarization | inhibition, % at 10.9 µM | 320,000 tested, 0.68% active | AID 2057;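 active means inhibition above the mean inhibition of all tested compounds plus 3 SD, set per campaign, cut at about 40% in these data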;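 further: 0% = DMSO wells and 100% = unlabeled Bim-BH3 peptide control; higher means more loss of mP so more displacement of Bim peptide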
Target sequence (Q07820 whole entry, looked up): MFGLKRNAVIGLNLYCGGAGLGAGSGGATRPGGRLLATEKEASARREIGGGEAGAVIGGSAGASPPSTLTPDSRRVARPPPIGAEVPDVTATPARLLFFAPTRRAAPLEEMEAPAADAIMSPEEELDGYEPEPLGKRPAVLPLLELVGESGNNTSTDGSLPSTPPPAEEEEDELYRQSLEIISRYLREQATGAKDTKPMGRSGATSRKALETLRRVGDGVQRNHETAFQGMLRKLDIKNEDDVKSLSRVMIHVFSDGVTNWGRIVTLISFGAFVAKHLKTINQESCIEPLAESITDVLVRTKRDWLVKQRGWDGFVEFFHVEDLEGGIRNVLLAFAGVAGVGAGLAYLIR
Mcl1-Bid inh: disrupts binding of human Mcl-1 to Bid peptide. 220,000 tested, 0.97% active. AID 1021. TR-FRET Mcl-1/Bid-Dy647 peptide binding, 1536-well. inhibition, % at 21.7 µM;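 active means compounds that cut the binding signal by more than half at the single screening dose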;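 further: His-tagged Mcl-1 with europium anti-His antibody binding Bid BH3 peptide; 0% = Mcl-1 plus peptide wells and 100% = peptide-only wells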
Mcl1 Noxa PPI: disrupts binding of human Mcl-1 to Noxa peptide; Q07820; TR-FRET Mcl-1/Noxa peptide binding, 2 h; inhibition, % at 21.7 µM; 220,000 tested, 1.5% active; AID 1022;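 active means compounds that cut the protein-peptide binding signal by more than 50% relative to plate controls in a single-dose test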;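 further: His-tagged Mcl-1 with rhodamine Noxa BH3 peptide and terbium anti-His antibody; 0% = Mcl-1 plus Noxa peptide wells and 100% = peptide-only wells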
DSG3 Ab inh: inhibitors of pemphigus antibody binding to human desmoglein-3. DSG3-coupled beads, scFv-anti-DSG3-GFP binding, flow cytometry; active compounds read low. 310,000 tested, 0.48% active. P32926. AID 588358. binding (percent of control), % at 10 µM;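 active means binding more than 3 SD below its plate's average and above zero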;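 further: hits lower antibody fragment binding to DSG3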
Bim-Mcl-1: inhibitors of Bim-Mcl-1 interaction, human. 190,000 tested, 0.1% active. Bead-based flow cytometry, Bim peptide-Mcl-1 binding. inhibition, % at 10 µM. AID 1009; in the data active means inhibition above about 40%;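 further: 0% = no compound tracer wells and 100% = peptide blocker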
T cell HTS: T cell immune modulators affecting CD8 T cell-vesicle binding. AID 2052. response (vesicle binding), % at 7 µM. 2C CD8+ T cell-vesicle binding, flow cytometry; active compounds read low. 330,000 tested, 0.068% active;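 active means response, share of CD8 T cells binding vesicles, and their 90th percentile fluorescence all below set limits, cut at about 80% in these data, passing the limit was not always enough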;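 further: values below 100% mean blocked vesicle binding to the CD8+ T cells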
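material = purified 2C TCR transgenic mouse naive CD8+ T cells | controls = Unloaded micro-vesicles (low), QL9 vesicles with 0.7% DMSO (high) | detection = cytometric PE anti-B7-1 and Alexa647 anti-CD8 signals after 1% paraformaldehyde fixation | incubation = binding step 1.5 h, 37 °C, antibody labelling 20 min, ice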
Bcl-xL conf: Bcl-xL (human) inhibition, MCL1 counter-screen confirmation. shares compounds with MCL1-BIM inh. GST-Bcl-xL / FITC-Bim BH3 peptide FP binding. inhibition, % at 10.9 µM. 1,700 tested, 54% active. AID 2166;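 active means inhibition above a cutoff equal to the mean inhibition of all tested compounds plus 3 SD, cut at about 30% in these data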;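 further: 0% = DMSO wells and 100% = unlabeled Bim BH3 control peptide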
Target sequence (Q07817 whole entry, looked up): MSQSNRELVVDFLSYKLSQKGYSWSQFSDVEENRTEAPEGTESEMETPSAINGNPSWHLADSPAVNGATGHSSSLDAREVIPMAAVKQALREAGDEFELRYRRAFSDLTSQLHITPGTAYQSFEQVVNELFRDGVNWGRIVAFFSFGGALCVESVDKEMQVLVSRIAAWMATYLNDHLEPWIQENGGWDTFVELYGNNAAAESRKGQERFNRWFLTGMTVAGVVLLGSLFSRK
MCL1 inh confirm: confirmation of human MCL1 and BIM-BH3 interaction inhibitors. shares compounds with MCL1-BIM inh. GST-MCL1 / FITC-Bim-BH3 fluorescence polarization. inhibition, % at 10.9 µM. 1,700 tested, 61% active. AID 2168;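 active means inhibition above the average of all tested compounds plus 3 SD, cut at about 40% in these data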;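 further: 0% = DMSO wells and 100% = unlabeled Bim-BH3 control peptide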
Active calls of the source: *; i = inactive; x = not tested or not shown; + = active, no number.

SMILES | MCL1-BIM inh | Mcl1-Bid inh | Mcl1 Noxa PPI | DSG3 Ab inh | Bim-Mcl-1 | T cell HTS | Bcl-xL conf | MCL1 inh confirm
COc1cc(C(=O)Nc2nc3ccc4nc(C)sc4c3s2)cc(OC)c1OC | -3 | 4 | 12 | 97 | -3 | 197 | x | x
Clc1ccc2c(N/N=C/c3ccc(Br)cc3)ccnc2c1 | -1 | 45 | 42 | 102 | 4 | 451 | x | x
COc1ccccc1NC(=O)COc1coc(CN2CCN(c3ccccc3)CC2)cc1=O | 3 | x | x | 108 | x | 266 | x | x
Cc1ccc(N2C(=O)[C@@H]3[C@H](C2=O)C2CCCN2[C@@H]3C(=O)c2ccccc2)cc1 (stereo not given in full) | 81* | -8 | 24 | 100 | 0 | 236 | 64* | 76*
Cc1cc2nc3c(=O)n(CCc4ccccc4)c(=O)[nH]c3nc2cc1N | + | -53 | -158 | 96 | x | 527 | 190* | +
CCOC1=C/C(=C/c2c(N)n3oc(C)cc3nc2=O)C=CC1=O | -2 | -42 | 24 | x | 1 | 243 | x | x
O=C(O)c1cc(N=Nc2c(O)[nH]c3ccc([N+](=O)[O-])cc23)ccc1Cl | 10 | x | x | 95 | x | 327 | x | x
O=C1NC(=Nc2ccc(Cl)cc2)/C(=C/c2ccco2)S1 | 90* | 57* | 66* | 93 | 4 | 158 | 38* | 75*
COc1cc(NS(=O)(=O)c2ccc(NC(=S)NC(=O)c3ccco3)cc2)nc(OC)n1 | 13 | -91 | 14 | 98 | x | 48 | x | x
COC(CNC(=O)c1ccc2c3c(onc13)-c1ccccc1C2=O)OC | + | -187 | 70* | 112 | x | 328 | + | +
COc1ccc(/C=C2\SC(=S)N(c3cccnc3)C2=O)cc1 | 5 | -3 | 1 | 90 | x | 272 | x | x
COc1cc(C)ccc1OCCOCCOc1cccc2ccc(C)nc12 | -7 | -13 | 17 | 122 | 0 | 198 | x | x
CSc1nnc(-c2ccco2)c(-c2ccco2)n1 | 42* | 27 | 78* | 86 | -1 | x | 26 | 56*
COCc1cc(=O)n2[nH]c(N)nc2n1 | 11 | -33 | 6 | 99 | x | 78 | x | x
CCn1c(O)c(N=NC(=O)CNC(=O)c2cccnc2)c2ccccc21 | x | x | x | 107 | x | x | x | x
Cc1ccc(S(=O)(=O)c2cc3c(=O)n4ccccc4nc3n(Cc3ccco3)c2=N)cc1 | 58* | 26 | 72* | 109 | 1 | 352 | 25 | 20
CC1(c2ccccc2)NC(=O)N(CC(=O)N2CCN(S(=O)(=O)c3c(F)cccc3F)CC2)C1=O (stereo not given) | x | x | x | x | x | 473 | x | x
CCOC(=O)c1c(C)[nH]c(C)c1S(=O)(=O)N1CCCCC1 | 9 | x | x | 98 | x | 187 | x | x
COc1ccc(C(=O)Nn2c(C)nc3ccccc3c2=O)cc1OC | -6 | x | x | 93 | x | 265 | x | x
CCOC(=O)C(CCc1ccccn1)c1ccccc1 (stereo not given) | x | x | x | 90 | x | x | x | x
COc1cccc2c1C(=O)c1c(O)c3c(c(O)c1C2=O)C[C@](O)(C(C)=O)C[C@H]3O[C@@H]1C[C@@H](N)[C@@H](O)[C@@H](C)O1 | + | x | x | 114 | x | i | + | +
Oc1ccc2ccccc2c1N=Nc1ccccn1 | 8 | 2 | 0 | 101 | -6 | 439 | x | x
CS(=O)(=O)Nc1ccc(Br)cc1C(=O)c1ccccc1 | -2 | 4 | -6 | x | -1 | i | x | x
CC1=C(C#N)C(=O)N(C2CCS(=O)(=O)C2)C(=O)/C1=C\c1ccc(C)o1 (stereo not given) | 52* | 4 | 93* | x | x | 302 | x | x
O=C(O)c1cccc(N2C(=O)c3cc([N+](=O)[O-])cc4cc([N+](=O)[O-])cc(c34)C2=O)c1 | 47* | x | x | 99 | x | 238 | 21 | 45*
SMILES | MCL1-BIM inh | Mcl1-Bid inh | Mcl1 Noxa PPI | DSG3 Ab inh | Bim-Mcl-1 | T cell HTS | Bcl-xL conf | MCL1 inh confirm
O=C1NC2(CCCCCC2)C(=O)N1Cc1ccccc1 | -2 | x | x | 103 | x | 157 | x | x
COc1ccccc1CN(C)C[C@H]1OCc2cnnn2CCCC(=O)N([C@@H](C)CO)C[C@@H]1C | x | x | x | 103 | x | x | x | x
Cc1ccc(-c2nn(CCC(=O)Nc3cccnc3)c(=O)c3ccccc23)cc1 | 85* | -2 | 12 | 101 | x | 743 | 73* | 97*
N#CC1=C(N)C(C#N)(C#N)[C@H](c2ccoc2)[C@H]2CN(Cc3ccccc3)CC=C12 | 125* | -34 | 20 | 100 | -3 | 427 | 106* | 120*
Cc1cc(O)c(Oc2cc(C)cc(O)c2O)c(O)c1 | 52* | -8 | 61* | x | -3 | 519 | 34* | 46*
O=C(N/N=C/c1ccc(-c2ccc(S(=O)(=O)Nc3ncccn3)cc2)o1)c1cc2ccccc2cc1O | 64* | 51* | 106* | 90 | 4 | 270 | 16 | 57*
CC(C)N(C(=O)Nc1ccc2nsnc2c1)C(C)C | 66* | -58 | 1 | x | 1 | 138 | 28 | 24
O=c1c(Br)ccc(Br)cc1Br | x | x | x | 115 | x | x | x | x
Cc1nn(-c2ccccc2)c(C)c1/C=N/NC(=O)c1cc(-c2ccc(Cl)s2)[nH]n1 | 1 | 5 | -11 | 103 | -1 | 331 | x | x
O=C(CCCN1C(=O)/C(=C/c2ccco2)SC1=S)Nc1cccc(C(=O)O)c1 | 60* | -34 | 15 | 99 | x | 572 | 29 | 39
CC(=O)c1c(C)[nH]c(C(=O)OCC(=O)c2ccc(Br)cc2)c1C | x | x | x | 104 | x | x | x | x
Nc1c(C(=O)N/N=C/c2cccnc2)oc2nc(-c3ccco3)cc(-c3ccco3)c12 | 61* | -18 | 48 | 103 | x | 700 | 7 | -2
Cc1nnc(C)c2c(C)n(-c3ccccc3N)c(C)c12 | 94* | -61 | 5 | 98 | 0 | 147 | 14 | 14
CCc1nnc(NC(=O)c2cc(-c3ccco3)nc3ccccc23)s1 | 51* | -31 | 82* | x | 1 | 259 | 32* | 72*
Cc1ccccc1-n1c(SCc2c(C)noc2C)nnc1-c1cccnc1 | 144* | -13 | 14 | 140 | -7 | 492 | 116* | 136*
O=C1C2=C(SCCS2)C(=O)N1CCCO | 92* | -19 | -3 | 103 | 0 | 728 | 74* | 94*
O=C(O)CCNc1ccc(NCCC(=O)O)c2c1C(=O)c1ccccc1C2=O | 154* | x | x | 78 | x | 232 | 102* | 130*
COc1ccccc1/C=c1\sc2nc(-c3ccco3)nn2c1=O | 60* | -27 | 74* | 94 | -2 | 268 | 24 | 52*
COC(=O)C(C)(C)ONC(=O)Nc1ccccc1[N+](=O)[O-] | -2 | -20 | -8 | 104 | 0 | 28 | x | x
CC(=O)C1=C(c2ccccc2)NC(=O)NC1c1ccc(O)c(O)c1 (stereo not given) | 81* | -81 | 17 | 100 | 1 | 147 | 23 | 36
